Experimental data reported in ChEMBL document CHEMBL1152376, “N-[(Dihydroxyphenyl)acyl]serotonins as potent inhibitors of tyrosinase from mouse and human melanoma cells” (Bioorg Med Chem Lett, 2009).
Calls of active or inactive are those of the source. The calls are words filed in the database; no cut-off is given here.

Experiments:
Tyrosinase [1] = biological target: T1, Tyrosinase (Mus musculus, UniProt P11344); assay: Inhibition of catecholase activity of tyrosinase in mouse B16 cells assessed as dopachrome formation; type: cell-based
T1 sequence (P11344 whole entry): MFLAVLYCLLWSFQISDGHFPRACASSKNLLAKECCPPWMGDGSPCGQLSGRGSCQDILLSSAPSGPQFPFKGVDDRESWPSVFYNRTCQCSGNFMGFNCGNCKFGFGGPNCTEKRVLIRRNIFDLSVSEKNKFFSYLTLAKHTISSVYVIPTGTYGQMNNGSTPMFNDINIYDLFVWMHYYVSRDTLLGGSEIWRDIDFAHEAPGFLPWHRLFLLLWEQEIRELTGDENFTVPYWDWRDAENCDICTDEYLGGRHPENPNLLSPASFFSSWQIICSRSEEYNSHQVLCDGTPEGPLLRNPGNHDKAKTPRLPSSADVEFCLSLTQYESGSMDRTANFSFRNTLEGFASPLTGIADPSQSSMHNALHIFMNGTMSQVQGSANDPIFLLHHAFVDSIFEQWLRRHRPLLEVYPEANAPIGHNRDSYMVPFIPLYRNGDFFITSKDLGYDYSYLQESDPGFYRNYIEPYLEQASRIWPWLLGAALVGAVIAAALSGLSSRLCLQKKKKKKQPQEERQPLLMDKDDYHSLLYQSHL

[2] = Cytotoxicity against mouse B16 cells assessed as cell viability at 20 uM after 2 days by tetrazolium reduction assay; type: cell-based; conditions: read-out: Activity
Outline: (§1)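 B16 cells seeded at 1.5 × 10⁴ per well, cultured 1 day, then given compound in ethanol (stock 0–10 mM) and incubated 2 days. Medium aspirated and viability measured with a tetrazolium reagent. Values are means of 8 or 9 wells, with Student's t-test against control.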

B16 [3] = assay: Antimelanogenic activity in mouse B16 cells assessed as inhibition of extracellular melanin formation after 2 days; conditions: B16, 48 h
B16 [4] = assay: Cytotoxicity against mouse B16 cells assessed as cell viability at < 30 uM after 2 days by tetrazolium reduction assay; type: cell-based; conditions: b16, 48 h; outline: as §1
Tyrosinase [5] = biological target: T1, Tyrosinase; assay: Apparent noncompetitive inhibition of catecholase activity of tyrosinase in mouse B16 cells by Lineweaver-Burke plot analysis; type: cell-based; conditions: read-out: Ki(app)
Outline: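 Tyrosinase extracted from B16 cells (DMEM, 15% FBS) was assayed with L-DOPA in 50 mM phosphate buffer pH 6.8 at 37 °C. Dopachrome formation over 5 min was read at 475 nm (ε = 3700 M⁻¹ cm⁻¹). Inhibitor was tested at several fixed levels (e.g. 0–70 µM), L-DOPA was varied, Lineweaver–Burk lines were fitted by least squares, and apparent Ki was derived.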

B16 [6] = assay: Cytotoxicity against mouse B16 cells assessed as cell viability at 10 to 30 uM after 2 days by tetrazolium reduction assay; type: cell-based; conditions: b16, 48 h; outline: as §1
[7] = Cytotoxicity against mouse B16 cells assessed as cell viability at 200 uM after 2 days by tetrazolium reduction assay; type: cell-based; conditions: read-out: Activity
Outline: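 B16 mouse melanoma cells in DMEM with 15% FBS, seeded at 1.5 × 10⁴ cells per well and cultured 1 day. Compound then added in ethanol and incubated 2 days. Medium aspirated and viability read with a tetrazolium reagent. Means of 8 or 9 wells, Student's t-test versus control.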

B16 [8] = assay: Ratio of IC50 of drug to IC50 of kojic acid for antimelanogenic activity in mouse B16 cells; type: functional
Outline: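 B16 cells (1.5 × 10⁴ per well) were cultured 1 day, given compound in ethanol (stock 0–10 mM), and incubated 2 days. Medium darkening from extracellular melanin was read at 415 nm and IC50 derived.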

B16 [9] = assay: Antimelanogenic activity in mouse B16 cells assessed as inhibition of intracellular melanin accumulation at 2 to 40 uM after 2 days; type: functional, cell-based
Outline: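 B16 cells grown in DMEM with 15% FBS, seeded at 7.5 × 10⁴ cells per well, cultured 1 day, then given compound in ethanol and incubated 2 days. Cells scraped, washed with PBS and sonicated in 0.2 ml 1 N NaOH. Intracellular melanin read as homogenate absorbance at 415 nm, expressed as % control.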

[10] = Antimelanogenic activity in human HMVII cells assessed as inhibition of intracellular melanin accumulation at 20 to 40 uM after 2 days; type: functional, HMV-2
[11] = Cytotoxicity against human HMVII cells assessed as cell viability at 40 uM after 2 days by tetrazolium reduction assay; type: cell-based; conditions: hmv-2, 48 h
Outline: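 HMV-II cells given compound in ethanol and incubated 2 days, then viability measured by tetrazolium reduction. Values are % control, mean ± SEM (n = 3–4) from a representative repeated experiment.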

[12] = biological target: T2, Tyrosinase (Mus musculus) (UniProt P11344); assay: Inhibition of catecholase activity of tyrosinase in mouse B16 cells assessed as residual activity at […] preincubated for 5 to 30 mins in absence of L-DOPA substrate; type: cell-based
T2 sequence (whole entry): T1 sequence (P11344 whole entry)
Outline: (§2)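 Enzyme was preincubated with inhibitor (added in ethanol as a 20 mM stock) in 50 mM phosphate buffer pH 6.8, with or without 0.125 mM L-DOPA, at 37 °C for 5, 10, 20 or 30 min. Buffer containing 5.3 mM L-DOPA was then added and dopachrome read at 475 nm. Control (=100) was 31 min preincubation without inhibitor; mean ± sd, n = 3.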

[13] = biological target: T2, Tyrosinase (Mus musculus); assay: Inhibition of catecholase activity of tyrosinase in mouse B16 cells assessed as residual activity at […] measured after preincubation presence of L-DOPA substrate; type: cell-based; conditions: TDE = time-dependent effect; outline: as §2

SMILES	IC50 (Tyrosinase [1]) [µM]	viability at 48 h, 20 µM [2] [%]	IC50 (B16 [3]) [µM]	Activity (B16 [6])	further results
O=C(NCCc1c[nH]c2ccc(O)cc12)c1ccc(O)cc1	233	100	> 30		
O=C(NCCc1c[nH]c2ccccc12)c1ccc(O)cc1		94	> 30		
O=C(/C=C/c1ccc(O)c(O)c1)NCCc1c[nH]c2ccc(O)cc12 [N-CAFFEOYLSEROTONIN]	28	99	15		Activity (B16 [4]): Non-toxic
NC(=O)c1ccc(O)c(O)c1 [PROTOCATECHUAMIDE]					Ki (Tyrosinase [5]; in the assay text read “Competitive” for “Apparent noncompetitive”): 3700 µM
O=C(/C=C/c1ccc(O)c(O)c1)NCCc1c[nH]c2ccccc12		54		Toxic	
NCCc1c[nH]c2ccc(O)cc12 [SEROTONIN]	550	101	> 30		
O=C(NCCc1c[nH]c2ccc(O)cc12)c1ccccc1	333	96	> 30		
Oc1ccc2[nH]ccc2c1	68	100	13		
COc1cc(C(=O)NCCc2c[nH]c3ccc(O)cc23)ccc1O	211	93	> 30		Activity (B16 [4]): Non-toxic
O=c1cc(CO)occ1O [KOJIC ACID]			111		viability at 48 h, 200 µM [7]: 99%
O=C(NCCc1c[nH]c2ccccc12)c1ccccc1		85		Toxic	
COc1cc(/C=C/C(=O)NCCc2c[nH]c3ccc(O)cc23)ccc1O [N-FERULOYL SEROTONIN]	216	100	23		Activity (B16 [4]): Non-toxic
O=C(NCCc1c[nH]c2ccc(O)cc12)c1ccc(O)cc1O	42	101	15		Activity (B16 [4]): Non-toxic
O=C(/C=C/c1ccc(O)c(O)c1)NCCc1ccc(O)cc1		84		Toxic	
O=C(NCCc1c[nH]c2ccc(O)cc12)c1ccc(O)c(O)c1	73	99	3		Ratio IC50 (B16 [8]): 40; Activity (B16 [9]): inactive; inhibition (INH) [10]: 20%; Activity [11]: Toxic; Ki (Tyrosinase [5]): 64 µM; Activity (B16 [4]): Non-toxic
O=C(NCCc1ccc(O)cc1)c1ccc(O)c(O)c1		88		Toxic	
COc1ccc2[nH]cc(CCNC(=O)/C=C/c3ccc(O)c(O)c3)c2c1		41		Toxic	
CC(=O)NCCc1c[nH]c2ccc(O)cc12 [ACETYLSEROTONIN]	311	93	> 30		Ki (Tyrosinase [5]): 240 µM; Activity [12]: Active; Activity [13]: tde
O=C(NCCc1c[nH]c2ccccc12)c1ccc(O)c(O)c1		69		Toxic	
COc1cc(/C=C/C(=O)NCCc2c[nH]c3ccccc23)ccc1O		102	> 30		
